Screens as filed in PubChem BioAssay.
hERG rescue = compounds protecting human hERG from proarrhythmic drug block; activation (rescue from dofetilide block), less the hit threshold, % at 10 µM; CHO-hERG, FluxOR thallium flux, dofetilide IC70 present; hit rate 0.51% among 310,000; Q12809;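 active = activation above the mean of controls blocked by dofetilide plus 5 SD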;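 also: thallium influx through hERG after potassium depolarization seen as dye fluorescence rise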
KCNQ1 pot = potentiates or activates the human KCNQ1 potassium channel; CHO-K1 KCNQ1, thallium flux FluxOR fluorescence; hits give high values; B-score at 10 µM; P51787; hit rate 0.35% among 310,000; AID 2648;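 active = fluorescence ratio B-score, a plate-corrected score, at least three library SD, with initial intensity B-score within 5 SD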
Target sequence (P51787 whole entry, looked up): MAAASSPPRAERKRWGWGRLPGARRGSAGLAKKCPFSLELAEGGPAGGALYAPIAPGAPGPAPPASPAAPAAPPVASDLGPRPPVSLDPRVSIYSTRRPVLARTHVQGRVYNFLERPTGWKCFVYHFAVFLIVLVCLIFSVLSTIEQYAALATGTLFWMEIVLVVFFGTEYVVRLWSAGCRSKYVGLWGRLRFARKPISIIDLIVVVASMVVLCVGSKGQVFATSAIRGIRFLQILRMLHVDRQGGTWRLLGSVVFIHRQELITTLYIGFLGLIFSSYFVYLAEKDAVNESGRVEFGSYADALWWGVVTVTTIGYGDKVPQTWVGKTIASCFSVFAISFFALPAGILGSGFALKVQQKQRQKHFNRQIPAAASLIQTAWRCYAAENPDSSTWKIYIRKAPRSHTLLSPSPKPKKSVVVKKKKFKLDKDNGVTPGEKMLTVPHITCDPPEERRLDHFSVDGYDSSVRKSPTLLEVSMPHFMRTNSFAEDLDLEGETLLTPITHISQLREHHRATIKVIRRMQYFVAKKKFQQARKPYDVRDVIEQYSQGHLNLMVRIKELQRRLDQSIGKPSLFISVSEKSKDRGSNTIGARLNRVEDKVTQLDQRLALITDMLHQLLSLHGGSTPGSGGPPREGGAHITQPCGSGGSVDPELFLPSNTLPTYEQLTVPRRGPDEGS
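System: CHO-K1 cells stably expressing KCNQ1 / Medium: assay buffer for compound exposure, DMSO matched across wells / Reagent: thallium- and potassium-containing depolarizing buffer / Compound: one concentration, matched DMSO / Incubation: 20 min compound pretreatment at room temperature / Measured by: kinetic FluxOR fluorescence, 10 s baseline plus 110 s post-stimulus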
KCNK9 block = blocks the human KCNK9 two-pore domain potassium channel; Q9NPC2; HEK293 KCNK9, FluxOR thallium flux fluorescence; hits give low values; B-score at 10 µM; hit rate 1.2% among 310,000; AID 488922;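 active = ratio B-score over 3 SD below the library mean, with starting fluorescence within 5 SD of its mean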;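 also: negative B-score means less thallium flux so channel inhibition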
KCNK3 inh = human KCNK3 channel inhibition, primary screen; AID 602410; hit rate 0.84% among 340,000; CHO-KCNK3 thallium flux, FluxOR fluorescence; hits give low values; B-score at 10 µM; O14649;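 active = B-score under library mean minus 4 SD, starting fluorescence ratio at most library mean plus 5 SD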;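 also: more negative B-score means stronger inhibition of thallium flux through KCNK3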
KCNQ1 inh = blocks the human KCNQ1 potassium channel | hit rate 1.3% among 310,000 | CHO-K1 KCNQ1, FluxOR thallium flux fluorescence; hits give high values | AID 2642 | P51787 | B-score at 10 µM;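 active = compounds whose thallium flux B-score, printed positive for inhibition, exceeds three library SD while starting fluorescence stays within three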;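 also: channel opened by potassium depolarization with thallium stimulus after 20 min compound exposure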
Starred values were filed as active, the others as inactive. Shown are actives, neighbours in structure and some others; about 3.1% of the full set was active somewhere.

How did Cc1ccc(S(=O)(=O)NCc2ccc(C(=O)NCCCN3CCC(Cc4ccccc4)CC3)cc2)cc1 do in these assays?
hERG rescue: -21; KCNQ1 pot: inactive; KCNK9 block: inactive; KCNK3 inh: inactive; KCNQ1 inh: 6*

Results for Cn1cccc1C(=O)OCc1ccc(C(C)(C)C)cc1 ?
hERG rescue: -10; KCNQ1 pot: inactive; KCNK9 block: inactive; KCNK3 inh: inactive; KCNQ1 inh: inactive

Results for CCCC(=O)Nc1cc(C(=O)O)ccc1S(=O)(=O)c1ccc(Cl)cc1 ?
hERG rescue: -4; KCNQ1 pot: inactive; KCNK9 block: inactive; KCNK3 inh: inactive; KCNQ1 inh: inactive

Results for C=CCn1c(SCc2ccc(C(=O)O)cc2)nc2sc(C)c(C)c2c1=O ?
hERG rescue: 8.2*; KCNQ1 pot: 16*; KCNK9 block: inactive; KCNK3 inh: inactive; KCNQ1 inh: inactive

What do the screens show for `Clc1ccc(CSc2cc3c(nn2)-c2ccccc2CC3)cc1`?
hERG rescue: -15; KCNQ1 pot: inactive; KCNK9 block: inactive; KCNK3 inh: inactive; KCNQ1 inh: 6*

Results for c1ccc(-c2ncc(CN3CCN(c4ccccn4)CC3)[nH]2)cc1 ?
hERG rescue: -14; KCNQ1 pot: inactive; KCNK9 block: inactive; KCNK3 inh: inactive; KCNQ1 inh: inactive

What do the screens show for `C[C@@H]1C(=O)O[C@H]2[C@H](O)[C@@]34[C@H]5C[C@@H](C(C)(C)C)[C@]36[C@@H](OC(=O)[C@@H]6O)O[C@@]4(C(=O)O5)[C@@]12O`?
hERG rescue: 0; KCNQ1 pot: inactive; KCNK9 block: inactive; KCNK3 inh: inactive; KCNQ1 inh: inactive

Results for O=C(NC(=S)N1CCCCCC1)c1ccccc1Cl ?
hERG rescue: 3; KCNQ1 pot: inactive; KCNK9 block: inactive; KCNK3 inh: inactive; KCNQ1 inh: inactive

Results for O=C(CN1CCCc2ccccc21)N/N=C/c1c(O)ccc2ccccc12 ?
hERG rescue: -5; KCNQ1 pot: inactive; KCNK9 block: inactive; KCNK3 inh: inactive; KCNQ1 inh: 7*

Results for C[C@H]1CC[C@H]2C(=O)N3[C@H](c4ccccc4Br)[C@@H](C)CC[C@H]3C(=O)N2[C@@H]1c1ccccc1Br ?
hERG rescue: -10; KCNQ1 pot: inactive; KCNK9 block: -9.6*; KCNQ1 inh: inactive

Results for O=C(NC(NNc1ccc([N+](=O)[O-])cc1)(C(F)(F)F)C(F)(F)F)c1ccc(F)cc1 ?
hERG rescue: -12; KCNQ1 pot: inactive; KCNK9 block: inactive; KCNK3 inh: inactive; KCNQ1 inh: 6*

How did O=C(Nc1ccccc1C(=O)O)c1cccc(NC(=O)c2ccco2)c1 do in these assays?
hERG rescue: 5.3*; KCNQ1 pot: inactive; KCNK9 block: inactive; KCNK3 inh: inactive; KCNQ1 inh: inactive

Results for Cn1c(C(=O)N2CCN(c3ccccc3)CC2)cc2cc(Cl)ccc21 ?
hERG rescue: -11; KCNQ1 pot: inactive; KCNK9 block: inactive; KCNK3 inh: inactive; KCNQ1 inh: inactive

How did C=C1[C@@H](C)C2[C@H](Cc3ccccc3)NC(=O)[C@]23OC(=O)CC[C@H](O)CCC[C@H](C)C/C=C/[C@H]3[C@@H]1O (stereo partly drawn) do in these assays?
hERG rescue: -10; KCNQ1 pot: 60*; KCNK9 block: inactive; KCNQ1 inh: inactive

What do the screens show for `Cc1ccc(C)c(SCc2noc(C(=O)NC(C)C)c2C(=O)O)c1`?
hERG rescue: 0; KCNQ1 pot: 9*; KCNK9 block: inactive; KCNK3 inh: inactive; KCNQ1 inh: inactive

What do the screens show for `CC(C)COc1ccc(-c2nn(-c3ccccc3)cc2C(=O)Nc2nccs2)cc1`?
hERG rescue: 14*; KCNQ1 pot: 9*; KCNK9 block: inactive; KCNK3 inh: inactive; KCNQ1 inh: inactive

What do the screens show for `COc1ccc(NC(=O)c2ccc(Cl)c(S(=O)(=O)N3CCc4ccccc4C3)c2)cn1`?
hERG rescue: -13; KCNQ1 pot: inactive; KCNK9 block: inactive; KCNK3 inh: -10*; KCNQ1 inh: inactive

What do the screens show for `COc1ccc(/C=C(\NC(=O)c2ccco2)C(=O)NC(Cc2ccccc2)C(=O)O)cc1` (stereo not drawn)?
hERG rescue: -6; KCNQ1 pot: inactive; KCNK9 block: inactive; KCNK3 inh: inactive; KCNQ1 inh: inactive

Results for Cc1ccc(SCCNC(=S)Nc2cc(C)ccc2C)cc1 ?
hERG rescue: -11; KCNQ1 pot: inactive; KCNK9 block: inactive; KCNK3 inh: inactive; KCNQ1 inh: inactive

Results for COC(=O)C(Cc1c[nH]c2ccccc12)NC(=O)c1cc(-c2ccc(OC)c(OC)c2)oc1C (stereo not drawn) ?
hERG rescue: -6; KCNQ1 pot: inactive; KCNK9 block: inactive; KCNK3 inh: inactive; KCNQ1 inh: inactive

Results for CC(=O)Nc1ccc(S(=O)(=O)NC2=NCN(C)CN2)cc1 ?
hERG rescue: -7; KCNQ1 pot: inactive; KCNK9 block: inactive; KCNK3 inh: inactive; KCNQ1 inh: inactive

What do the screens show for `O=C(Nc1ccc(Cl)c(NC(=O)c2cccs2)c1)c1ccco1`?
hERG rescue: -5; KCNQ1 pot: inactive; KCNK9 block: inactive; KCNK3 inh: inactive; KCNQ1 inh: inactive

Results for C=C[C@@]1(C)CC(=O)[C@]2(O)[C@@]3(C)[C@@H](O)CCC(C)(C)[C@@H]3[C@H](O)[C@H](OC(C)=O)[C@@]2(C)O1 ?
hERG rescue: -14; KCNQ1 pot: 12*; KCNK9 block: inactive; KCNK3 inh: inactive; KCNQ1 inh: inactive

Results for CN(CC(=O)NCc1ccco1)S(=O)(=O)c1ccc(F)cc1 ?
hERG rescue: -6; KCNQ1 pot: inactive; KCNK9 block: inactive; KCNK3 inh: inactive; KCNQ1 inh: inactive

Results for Oc1ccc2ccccc2c1C=Nc1ccccc1-c1nc2ccccc2[nH]1 ?
hERG rescue: -9; KCNQ1 pot: inactive; KCNK9 block: inactive; KCNK3 inh: inactive; KCNQ1 inh: 9*

What do the screens show for `CCN(CC)CCCN1C(=O)c2oc3ccccc3c(=O)c2C1c1cccs1` (stereo not drawn)?
hERG rescue: 26*; KCNQ1 pot: 15*; KCNK9 block: inactive; KCNQ1 inh: inactive

What do the screens show for `COc1ccc(CN(C)C(c2ccccc2)c2nnnn2-c2ccccc2C)c(OC)c1C` (stereo not drawn)?
hERG rescue: -20; KCNQ1 pot: inactive; KCNK9 block: -7.9*; KCNK3 inh: inactive; KCNQ1 inh: inactive

Results for COc1ccc2nc(SCC(=O)Nc3ccc4[nH]c(=O)[nH]c4c3)[nH]c2c1 ?
KCNK3 inh: inactive

Results for O=C(c1ccc(F)cc1)N1CCN(c2ccccn2)CC1 ?
hERG rescue: -7; KCNQ1 pot: inactive; KCNK9 block: inactive; KCNK3 inh: inactive; KCNQ1 inh: inactive

What do the screens show for `Clc1ccc(-[n+]2c(-c3cccc(Br)c3)[nH]c3nc4ccccc4nc32)cc1`?
hERG rescue: -11; KCNQ1 pot: inactive; KCNK9 block: inactive; KCNK3 inh: inactive; KCNQ1 inh: 10*

What do the screens show for `O=C(COc1coc(CN2CCCc3ccccc32)cc1=O)Nc1ccccc1`?
hERG rescue: -7; KCNQ1 pot: inactive; KCNK9 block: inactive; KCNK3 inh: inactive; KCNQ1 inh: inactive
